# Experiments:
# [1] = molecular target: Receptor-type tyrosine-protein kinase FLT3 (Homo sapiens) (UniProt P36888); assay: Inhibition of FLT3 at 1 uM
# Procedure, shortened: (§1)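 Kinase selectivity panel reported as percent inhibition of each kinase at a single test-compound concentration. Values are means of at least two experiments.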
# [2] = molecular target: T1, Aurora kinase A (Homo sapiens) (UniProt O14965); assay: Inhibition of aurora A at 1 uM; procedure, shortened: as §1
# T1 sequence (whole entry): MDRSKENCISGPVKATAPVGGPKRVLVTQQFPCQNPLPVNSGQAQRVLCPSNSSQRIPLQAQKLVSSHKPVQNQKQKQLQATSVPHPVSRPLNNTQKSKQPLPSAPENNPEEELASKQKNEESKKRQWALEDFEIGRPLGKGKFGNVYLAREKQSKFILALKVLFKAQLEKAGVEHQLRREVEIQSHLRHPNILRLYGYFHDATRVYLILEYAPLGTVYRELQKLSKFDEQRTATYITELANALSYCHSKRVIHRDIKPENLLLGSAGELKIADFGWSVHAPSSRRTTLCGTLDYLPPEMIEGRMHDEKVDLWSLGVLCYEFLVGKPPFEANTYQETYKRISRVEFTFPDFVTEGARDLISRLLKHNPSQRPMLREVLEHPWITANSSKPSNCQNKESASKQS
# [3] = molecular target: Tyrosine-protein kinase Srms (Homo sapiens) (UniProt Q9H3Y6); assay: Inhibition of SRMS at 1 uM; procedure, shortened: as §1
# Tyrosine-protein kinase Srms (Homo sapiens), sequence (Q9H3Y6 whole entry): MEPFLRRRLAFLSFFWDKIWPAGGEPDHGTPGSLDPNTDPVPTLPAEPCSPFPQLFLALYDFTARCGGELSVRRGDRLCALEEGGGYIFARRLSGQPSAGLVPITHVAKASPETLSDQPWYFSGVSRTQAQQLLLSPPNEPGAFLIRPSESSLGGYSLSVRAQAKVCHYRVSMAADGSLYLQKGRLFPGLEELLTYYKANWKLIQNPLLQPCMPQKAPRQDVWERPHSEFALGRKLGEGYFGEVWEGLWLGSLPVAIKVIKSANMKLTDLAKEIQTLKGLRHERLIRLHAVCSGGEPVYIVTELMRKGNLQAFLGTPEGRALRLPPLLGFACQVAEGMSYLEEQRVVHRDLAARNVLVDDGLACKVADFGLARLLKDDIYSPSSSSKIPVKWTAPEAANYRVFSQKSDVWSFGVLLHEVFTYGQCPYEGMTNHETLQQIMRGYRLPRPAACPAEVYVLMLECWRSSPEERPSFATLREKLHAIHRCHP
# [4] = molecular target: Protein-tyrosine kinase 6 (Homo sapiens) (UniProt Q13882); assay: Inhibition of PTK6 at 1 uM; procedure, shortened: as §1
# Protein-tyrosine kinase 6 (Homo sapiens), sequence (Q13882 whole entry, looked up): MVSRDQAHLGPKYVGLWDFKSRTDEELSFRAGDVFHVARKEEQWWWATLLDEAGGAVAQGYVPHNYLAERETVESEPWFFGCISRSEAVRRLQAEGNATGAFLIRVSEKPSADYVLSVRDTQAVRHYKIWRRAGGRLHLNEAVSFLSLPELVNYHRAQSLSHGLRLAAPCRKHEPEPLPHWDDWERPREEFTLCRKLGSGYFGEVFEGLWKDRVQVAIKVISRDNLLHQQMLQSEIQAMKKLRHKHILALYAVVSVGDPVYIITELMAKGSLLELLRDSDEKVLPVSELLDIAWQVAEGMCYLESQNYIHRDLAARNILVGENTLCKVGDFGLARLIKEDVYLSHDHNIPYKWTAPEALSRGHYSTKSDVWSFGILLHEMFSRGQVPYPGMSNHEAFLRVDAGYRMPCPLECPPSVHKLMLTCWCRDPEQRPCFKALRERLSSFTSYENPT
# [5] = molecular target: Tyrosine-protein kinase Lck (Homo sapiens) (UniProt P06239); assay: Inhibition of LCK at 1 uM; procedure, shortened: as §1
# Tyrosine-protein kinase Lck (Homo sapiens), sequence (P06239 2-509 limits assumed): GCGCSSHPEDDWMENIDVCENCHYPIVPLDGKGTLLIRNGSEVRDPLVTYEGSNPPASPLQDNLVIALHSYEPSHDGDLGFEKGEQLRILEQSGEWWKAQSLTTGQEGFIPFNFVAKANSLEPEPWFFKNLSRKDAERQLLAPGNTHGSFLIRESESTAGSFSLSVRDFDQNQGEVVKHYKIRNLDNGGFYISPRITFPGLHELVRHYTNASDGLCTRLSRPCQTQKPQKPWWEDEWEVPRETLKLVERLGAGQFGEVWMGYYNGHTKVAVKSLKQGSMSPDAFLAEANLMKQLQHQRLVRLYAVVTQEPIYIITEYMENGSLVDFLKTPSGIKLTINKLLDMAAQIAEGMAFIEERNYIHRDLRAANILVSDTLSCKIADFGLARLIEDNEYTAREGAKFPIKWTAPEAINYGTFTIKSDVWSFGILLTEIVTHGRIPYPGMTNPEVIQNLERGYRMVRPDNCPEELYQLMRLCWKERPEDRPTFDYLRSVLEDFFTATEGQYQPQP
# [6] = Inhibition of basal ERK phosphorylation in human MALME-3M cells; assay type: cell-based
# [7] = molecular target: Tyrosine-protein kinase Fgr (Homo sapiens) (UniProt P09769); assay: Inhibition of FGR at 1 uM; procedure, shortened: as §1
# Tyrosine-protein kinase Fgr (Homo sapiens), sequence (P09769 2-529 limits assumed): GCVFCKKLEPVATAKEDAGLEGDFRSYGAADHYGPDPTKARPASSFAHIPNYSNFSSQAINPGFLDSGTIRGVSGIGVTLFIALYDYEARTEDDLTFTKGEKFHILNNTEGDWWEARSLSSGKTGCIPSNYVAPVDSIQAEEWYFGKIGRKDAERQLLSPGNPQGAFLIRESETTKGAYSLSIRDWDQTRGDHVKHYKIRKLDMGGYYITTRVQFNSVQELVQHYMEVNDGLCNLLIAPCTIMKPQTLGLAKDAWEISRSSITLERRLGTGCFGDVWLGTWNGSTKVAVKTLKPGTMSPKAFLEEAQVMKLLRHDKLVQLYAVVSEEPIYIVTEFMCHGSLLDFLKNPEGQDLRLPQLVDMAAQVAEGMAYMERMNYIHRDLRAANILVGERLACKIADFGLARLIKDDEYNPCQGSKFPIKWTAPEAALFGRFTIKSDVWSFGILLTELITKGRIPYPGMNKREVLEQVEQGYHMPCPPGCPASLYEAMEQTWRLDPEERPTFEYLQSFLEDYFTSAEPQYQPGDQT
# [8] = molecular target: Serine/threonine-protein kinase B-raf (Homo sapiens, UniProt P15056, V600E); assay: Inhibition of full length B-Raf V600E mutant
# Serine/threonine-protein kinase B-raf, sequence (P15056 2-766 V600E limits assumed): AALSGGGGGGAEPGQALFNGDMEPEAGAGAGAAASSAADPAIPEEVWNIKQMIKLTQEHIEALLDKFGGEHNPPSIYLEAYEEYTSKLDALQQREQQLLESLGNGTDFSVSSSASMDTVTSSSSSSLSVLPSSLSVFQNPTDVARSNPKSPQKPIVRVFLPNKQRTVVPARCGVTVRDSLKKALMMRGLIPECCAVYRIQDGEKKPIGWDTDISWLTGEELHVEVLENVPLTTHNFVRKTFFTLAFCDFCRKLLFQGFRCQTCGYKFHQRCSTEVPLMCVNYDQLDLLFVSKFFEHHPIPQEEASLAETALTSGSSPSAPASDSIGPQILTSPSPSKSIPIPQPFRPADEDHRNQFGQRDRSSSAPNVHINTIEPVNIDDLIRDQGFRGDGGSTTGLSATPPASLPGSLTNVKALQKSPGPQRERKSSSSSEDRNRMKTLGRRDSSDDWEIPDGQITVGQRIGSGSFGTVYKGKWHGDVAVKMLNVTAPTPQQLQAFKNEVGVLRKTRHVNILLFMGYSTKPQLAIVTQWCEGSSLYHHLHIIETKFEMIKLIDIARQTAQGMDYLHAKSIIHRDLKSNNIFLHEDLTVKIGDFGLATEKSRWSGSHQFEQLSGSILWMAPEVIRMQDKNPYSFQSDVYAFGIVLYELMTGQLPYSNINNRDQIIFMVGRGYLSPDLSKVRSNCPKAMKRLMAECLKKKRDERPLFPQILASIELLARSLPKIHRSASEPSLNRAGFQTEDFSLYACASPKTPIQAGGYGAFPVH
# [9] = molecular target: Proto-oncogene tyrosine-protein kinase Src (Homo sapiens) (UniProt P12931); assay: Inhibition of SRC at 1 uM; procedure, shortened: as §1
# Proto-oncogene tyrosine-protein kinase Src (Homo sapiens), sequence (P12931 2-536 limits assumed): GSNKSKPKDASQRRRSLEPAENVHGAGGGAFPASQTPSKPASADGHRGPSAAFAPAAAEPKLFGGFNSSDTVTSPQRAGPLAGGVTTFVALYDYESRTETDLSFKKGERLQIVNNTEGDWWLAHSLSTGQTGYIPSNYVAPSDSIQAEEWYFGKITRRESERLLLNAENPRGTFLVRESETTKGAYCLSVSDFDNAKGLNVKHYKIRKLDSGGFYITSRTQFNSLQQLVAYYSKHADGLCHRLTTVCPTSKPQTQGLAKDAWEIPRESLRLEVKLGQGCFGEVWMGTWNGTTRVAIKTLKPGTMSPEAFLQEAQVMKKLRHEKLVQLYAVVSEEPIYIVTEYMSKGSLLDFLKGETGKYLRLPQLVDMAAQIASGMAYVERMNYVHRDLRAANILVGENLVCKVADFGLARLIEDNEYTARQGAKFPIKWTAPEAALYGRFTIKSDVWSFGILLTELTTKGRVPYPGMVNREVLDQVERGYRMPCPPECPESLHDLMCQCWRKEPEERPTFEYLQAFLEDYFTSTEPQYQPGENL
# Receptor-type tyrosine-protein kinase FLT3 (Homo sapiens), sequence (P36888 whole entry): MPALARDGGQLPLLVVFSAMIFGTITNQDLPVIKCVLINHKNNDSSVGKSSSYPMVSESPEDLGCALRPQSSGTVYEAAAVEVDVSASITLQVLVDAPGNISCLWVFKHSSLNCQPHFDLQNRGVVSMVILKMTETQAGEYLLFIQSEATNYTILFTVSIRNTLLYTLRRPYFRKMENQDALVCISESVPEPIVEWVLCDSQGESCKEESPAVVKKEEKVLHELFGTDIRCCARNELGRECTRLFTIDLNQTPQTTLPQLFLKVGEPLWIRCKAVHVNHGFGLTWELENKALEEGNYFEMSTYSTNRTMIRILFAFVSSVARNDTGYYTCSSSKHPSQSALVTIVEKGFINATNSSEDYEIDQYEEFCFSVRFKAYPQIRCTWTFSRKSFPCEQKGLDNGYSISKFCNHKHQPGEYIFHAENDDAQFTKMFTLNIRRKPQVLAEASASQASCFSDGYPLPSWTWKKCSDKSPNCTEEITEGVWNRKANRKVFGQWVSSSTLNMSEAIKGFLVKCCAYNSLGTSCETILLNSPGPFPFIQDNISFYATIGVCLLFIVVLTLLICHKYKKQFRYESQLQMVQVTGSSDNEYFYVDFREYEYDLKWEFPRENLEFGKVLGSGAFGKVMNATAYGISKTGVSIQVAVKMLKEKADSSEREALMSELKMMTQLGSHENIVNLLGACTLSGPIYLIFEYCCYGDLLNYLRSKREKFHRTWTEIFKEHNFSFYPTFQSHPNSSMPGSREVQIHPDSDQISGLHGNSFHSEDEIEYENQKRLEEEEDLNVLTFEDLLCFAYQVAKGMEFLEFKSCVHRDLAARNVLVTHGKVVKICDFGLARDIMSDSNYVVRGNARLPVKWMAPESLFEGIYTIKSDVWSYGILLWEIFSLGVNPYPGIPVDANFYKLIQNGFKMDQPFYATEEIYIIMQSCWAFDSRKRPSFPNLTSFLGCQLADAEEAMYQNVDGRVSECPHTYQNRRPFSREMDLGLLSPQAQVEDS
IC50 [6] [nM],IC50 [8] [nM],SMILES,also measured
12,0.7,COc1n[nH]c2ncc(NC(=O)c3c(F)ccc(NS(=O)(=O)c4cccc(F)c4)c3F)cc12,inhibition [1]: 77%; inhibition [2]: 52%; inhibition [3]: 98%; inhibition [4]: 101%; inhibition [5]: 96%; inhibition [7]: 98%; inhibition [9]: 77%
400,76,CCCS(=O)(=O)Nc1cc(F)cc(C(=O)Nc2cnc3[nH]ccc3c2)c1F,
270,33,O=C(Nc1cnc2[nH]ccc2c1)c1c(F)ccc(NS(=O)(=O)CCC(F)(F)F)c1F,
63,18,COc1n[nH]c2ncc(NC(=O)c3c(F)ccc(NS(=O)(=O)N(C)C)c3F)cc12,
9.1,1.8,COc1n[nH]c2ncc(NC(=O)c3c(F)ccc(NS(=O)(=O)c4ccccc4F)c3F)cc12,
2100,88,CCCS(=O)(=O)Nc1ccc(Cl)c(C(=O)Nc2cnc3[nH]ccc3c2)c1,
630,110,COc1n[nH]c2ncc(NC(=O)c3c(F)ccc(NS(=O)(=O)NC(C)C)c3F)cc12,
120,40,CCCCS(=O)(=O)Nc1ccc(F)c(C(=O)Nc2cnc3[nH]ccc3c2)c1F,
62,16,CCCS(=O)(=O)Nc1ccc(F)c(C(=O)Nc2cnc3[nH]cc(C)c3c2)c1F,
66,0.7,COc1n[nH]c2ncc(NC(=O)c3c(F)ccc(NS(=O)(=O)c4ccco4)c3F)cc12,
206,8.3,CCCS(=O)(=O)Nc1ccc(Cl)c(C(=O)Nc2cnc3[nH]ccc3c2)c1Cl,
190,17,CCCS(=O)(=O)Nc1ccc(Cl)c(C(=O)Nc2cnc3[nH]ccc3c2)c1F,
340,46,COc1n[nH]c2ncc(NC(=O)c3c(F)ccc(NS(=O)(=O)c4ccc(F)cc4)c3F)cc12,
290,87,CCCS(=O)(=O)Nc1cccc(C(=O)Nc2cnc3[nH]ccc3c2)c1F,
1400,170,CCCS(=O)(=O)Nc1ccc(C)c(C(=O)Nc2cnc3[nH]ccc3c2)c1F,
12,2.4,CCCS(=O)(=O)Nc1ccc(F)c(C(=O)Nc2cnc3[nH]nc(OCC)c3c2)c1F,
230,6.2,CCCS(=O)(=O)Nc1ccc(F)c(C(=O)Nc2cnc3[nH]cc(C(F)(F)F)c3c2)c1F,
62,25,CCS(=O)(=O)Nc1ccc(F)c(C(=O)Nc2cnc3[nH]nc(OC)c3c2)c1F,

IC50 [6] [nM],IC50 [8] [nM],SMILES,also measured
2600,38,O=C(Nc1cnc2[nH]ccc2c1)c1c(F)ccc(NS(=O)(=O)CC(F)(F)F)c1F,
28,5.3,CCCS(=O)(=O)Nc1ccc(F)c(C(=O)Nc2cnc3[nH]nc(OCC(F)(F)F)c3c2)c1F,
20,1,COc1n[nH]c2ncc(NC(=O)c3c(F)ccc(NS(=O)(=O)c4cc(F)ccc4F)c3F)cc12,
13,1.3,COc1n[nH]c2ncc(NC(=O)c3c(F)ccc(NS(=O)(=O)CCCF)c3F)cc12,
40,1.4,CCCS(=O)(=O)Nc1ccc(Cl)c(C(=O)Nc2cnc3[nH]nc(OC)c3c2)c1Cl,
260,200,CN(C)S(=O)(=O)Nc1ccc(F)c(C(=O)Nc2cnc3[nH]ccc3c2)c1F,
170,120,O=C(Nc1cnc2[nH]ccc2c1)c1c(F)ccc(NS(=O)(=O)N2CCCC2)c1F,
18,8.6,COc1n[nH]c2ncc(NC(=O)c3c(F)ccc(NS(=O)(=O)N4CCCC4)c3F)cc12,inhibition [1]: 85%; inhibition [2]: 47%; inhibition [3]: 105%; inhibition [4]: 105%; inhibition [5]: 90%; inhibition [7]: 101%; inhibition [9]: 52%
500,13,COc1n[nH]c2ncc(NC(=O)c3c(F)ccc(NS(=O)(=O)NCC(F)F)c3F)cc12,
100,2.3,CCCS(=O)(=O)Nc1cc(F)c(F)c(C(=O)Nc2cnc3[nH]nc(OC)c3c2)c1F,
83,0.5,COc1n[nH]c2ncc(NC(=O)c3c(F)ccc(NS(=O)(=O)c4cccnc4)c3F)cc12,
43,4.2,CCCS(=O)(=O)Nc1ccc(F)c(C(=O)Nc2cnc3[nH]nc(OCC4COC4)c3c2)c1F,
11,4.5,COc1n[nH]c2ncc(NC(=O)c3c(F)ccc(NS(=O)(=O)CC(C)C)c3F)cc12,
230,29,O=C(Nc1cnc2[nH]ccc2c1)c1c(F)ccc(NS(=O)(=O)CC2CC2)c1F,
84,9.2,CCCS(=O)(=O)Nc1ccc(F)c(C(=O)Nc2cnc3[nH]nc(CC)c3c2)c1F,
170,63,COc1n[nH]c2ncc(NC(=O)c3c(F)ccc(NS(=O)(=O)C4CC4)c3F)cc12,
200,140,CC(C)CS(=O)(=O)Nc1ccc(F)c(C(=O)Nc2cnc3[nH]ccc3c2)c1F,

SMILES,IC50 [6] [nM],IC50 [8] [nM],also measured
CCCS(=O)(=O)Nc1ccc(F)c(C(=O)Nc2cnc3[nH]nc(OC)c3c2)c1F,19,,inhibition [1]: 52%; inhibition [2]: 1%; inhibition [3]: 94%; inhibition [4]: 83%; inhibition [5]: 56%; inhibition [7]: 88%; inhibition [9]: 22%

# Source: ChEMBL document CHEMBL1821716, “Pyrazolopyridine inhibitors of B-RafV600E. Part 2: structure-activity relationships” (Bioorg Med Chem Lett, 2011)
